From ChEMBL document CHEMBL4619769, “N-Aryl-3-mercaptosuccinimides as Antivirulence Agents Targeting Pseudomonas aeruginosa Elastase and Clostridium Collagenases” (J Med Chem, 2020) come the findings set out here.

Structures are written as SMILES. The source made the active and inactive calls. No cut-off for these calls is given here.

The target in data set [1] is T1, Elastase (Pseudomonas aeruginosa (strain ATCC 15692 / PAO1 / 1C / PRS 101 / LMG12228), UniProt P14756). The data set can be described thus: Inhibition of Pseudomonas aeruginosa PA14 LasB using 2-Aminobenzoyl-AlaGly-Leu-Ala-4-Nitrobenzylamide as fluorogenic substrate preincubated for 15 mins followed by substrate addition measured after 60 mins by FRET assay. An outline of the steps: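 IC50 from at least two independent experiments, each run in duplicate. Thioacetate analogues were scored as percent inhibition at 200 μM.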
T1 sequence (P14756 whole entry): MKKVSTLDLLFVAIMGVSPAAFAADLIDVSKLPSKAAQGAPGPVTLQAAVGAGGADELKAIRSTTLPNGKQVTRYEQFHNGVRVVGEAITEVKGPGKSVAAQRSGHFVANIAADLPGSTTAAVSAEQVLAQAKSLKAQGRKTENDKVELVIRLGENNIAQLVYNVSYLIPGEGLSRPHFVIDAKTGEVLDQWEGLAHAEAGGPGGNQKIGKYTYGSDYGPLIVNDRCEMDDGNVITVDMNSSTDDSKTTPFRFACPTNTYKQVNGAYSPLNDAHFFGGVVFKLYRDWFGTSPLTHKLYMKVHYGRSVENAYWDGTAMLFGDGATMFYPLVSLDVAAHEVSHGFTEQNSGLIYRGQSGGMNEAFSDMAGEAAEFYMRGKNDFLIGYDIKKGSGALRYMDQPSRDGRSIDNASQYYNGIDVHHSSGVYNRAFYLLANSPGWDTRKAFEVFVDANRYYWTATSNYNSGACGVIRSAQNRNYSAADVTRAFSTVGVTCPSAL

A further data set concerns HepG2. In words: Cytotoxicity against human HepG2 cells assessed as reduction in cell viability by MTT assay. In kind it is cell-based.
The next data set relates to A549. In words: Cytotoxicity against human A549 cells assessed as reduction in cell viability by MTT assay. It is filed as cell-based.
For another data set, the system named is Pseudomonas aeruginosa. The data set can be described thus: Toxicity in Pseudomonas aeruginosa PA14 assessed as reduction in bacterial growth after 18 hrs. In kind it is organism-based. The note with it: in vivo.
In the next data set the test system is HEK293. The data set can be described thus: Cytotoxicity against HEK293 cells assessed as reduction in cell viability by MTT assay. It is filed as cell-based. As to conditions: Homo sapiens.
The target of the next data set is T2, Collagenase ColH (Hathewaya histolytica, UniProt Q46085).
T2 sequence (Q46085 whole entry): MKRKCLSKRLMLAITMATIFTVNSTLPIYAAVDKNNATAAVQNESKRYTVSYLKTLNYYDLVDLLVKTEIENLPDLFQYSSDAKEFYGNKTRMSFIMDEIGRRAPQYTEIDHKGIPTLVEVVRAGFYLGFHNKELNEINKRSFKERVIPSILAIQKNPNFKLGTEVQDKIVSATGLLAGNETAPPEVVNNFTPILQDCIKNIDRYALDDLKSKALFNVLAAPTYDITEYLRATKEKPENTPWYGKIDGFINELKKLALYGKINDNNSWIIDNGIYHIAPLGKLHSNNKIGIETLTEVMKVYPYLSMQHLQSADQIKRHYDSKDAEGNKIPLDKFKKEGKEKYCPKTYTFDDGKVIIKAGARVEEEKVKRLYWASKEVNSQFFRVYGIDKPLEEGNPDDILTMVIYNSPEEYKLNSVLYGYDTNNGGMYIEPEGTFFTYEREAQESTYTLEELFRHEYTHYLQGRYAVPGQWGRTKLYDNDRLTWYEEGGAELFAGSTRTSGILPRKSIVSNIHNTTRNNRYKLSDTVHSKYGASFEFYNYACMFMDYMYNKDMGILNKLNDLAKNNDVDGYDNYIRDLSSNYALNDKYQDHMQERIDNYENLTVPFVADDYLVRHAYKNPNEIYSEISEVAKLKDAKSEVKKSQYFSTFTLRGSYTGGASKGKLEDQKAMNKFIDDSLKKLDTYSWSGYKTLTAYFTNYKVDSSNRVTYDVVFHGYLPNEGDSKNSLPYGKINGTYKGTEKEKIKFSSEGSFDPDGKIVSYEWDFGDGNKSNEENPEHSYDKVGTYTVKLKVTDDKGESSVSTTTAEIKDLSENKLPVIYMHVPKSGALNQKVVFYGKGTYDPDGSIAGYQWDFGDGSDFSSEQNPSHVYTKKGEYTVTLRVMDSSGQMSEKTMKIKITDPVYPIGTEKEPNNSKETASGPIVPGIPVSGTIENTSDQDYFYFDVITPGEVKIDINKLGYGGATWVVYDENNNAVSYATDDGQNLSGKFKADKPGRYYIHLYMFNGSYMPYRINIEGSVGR
The data set can be described thus: Inhibition of Clostridium histolyticum ColH peptidase domain expressed in Escherichia coli BL21(DE3) cells using Mca-Ala-Gly-Pro-Pro-Gly-Pro-Dpa-Gly-Arg-NH2 as substrate preincubated for 1 hr followed by substrate addition measured for 2 mins by FRET assay. An outline of the steps: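 Peptidolytic ColH-PD activity read by FRET. Compounds were first screened at 1 μM (means of three independent experiments), then tested dose-response with the reducing agent TCEP present. IC50 values came from at least two independent experiments run in duplicate.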

Data set [2] in a line: Toxicity in 1 day post-fertilized zebrafish embryo AB measured up to 120 hrs post-fertilization by microscopic analysis. As to conditions: in vivo, read-out: MTC. Also noted: species or system Danio rerio. The gist of the method:
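Embryos were placed singly per well, 10 per condition, in freshly prepared compound at 2–100 μM with 1% DMSO final. Defects, heart rate, touch-evoked locomotion and survival were scored daily by microscopy; read-out was maximum tolerated concentration.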

The test system of a further data set is Bacillus cereus. The data set can be described thus: Ex vivo inhibition of Bacillus cereus Q1 ColQ1-mediated collagenolytic-activity in pig skin explant assessed as reduction in hydroxyproline release up to 400 uM preincubated for 1 hr followed by skin explant addition and measured upto 24 hrs by spectrophotometric assay. An outline of the steps:
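Pig skin explant punches, stored in DMEM with 15% glycerol at −80 °C, incubated in DMEM with 300 nM ColQ1, 4 mM CaCl2 and 10 μM ZnCl2. Compound pre-incubated with the enzyme mixture for 1 h at 37 °C, 5% CO2, then explant added, shaken at 300 rpm at 37 °C. Medium sampled at time points; hydroxyproline measured by absorbance against a hydroxyproline calibration curve.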

The test system of another data set is Hathewaya histolytica. In words: Toxicity in Clostridium histolyticum DSM 1126 assessed as reduction in bacterial growth after 48 hrs. In kind it is organism-based. As to conditions: in vivo. The gist of the method:
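Brain heart infusion broth; inoculum adjusted to McFarland 2 then prediluted 1:100. […] Means of at least two independent determinations.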

The target in data set [3] is T1, Elastase. In words: Inhibition of Pseudomonas aeruginosa LasB using aminobenzoyl-Ala-Gly-Leu-Ala-p-nitro-benzyl-amide as fluorogenic substrate by fluorimetric assay.

`CC(=O)SC1CC(=O)N(c2ccc(Cl)c(Cl)c2)C1=O` (stereo unspecified) showed an IC50 against Elastase [1] greater than 200 µM.
On to `O=C1CC(S)C(=O)N1c1ccc(Cl)c(Cl)c1` (stereo unspecified), for which the IC50 in the data set on HepG2, in the data set on A549 and in the data set on HEK293 was greater than 100 µM each time. Further, the MIC in the data set with Pseudomonas aeruginosa was greater than 100 µM.
Turning to `COc1ccc(N2C(=O)CC(SC(C)=O)C2=O)cc1` (stereo unspecified), the IC50 against Elastase [1] was greater than 200 µM.
With `CC(=O)c1ccc(NC(=O)CS)cc1`, the IC50 in the data set on HepG2 is greater than 100 µM; at Collagenase ColH, 0.017 µM; in the data set with A549, greater than 100 µM; with HEK293, greater than 100 µM.
Take `O=C1CC(S)C(=O)N1c1ccc(F)c(F)c1` (stereo unspecified): the MNTC in data set [2] is no less than 30 µM. The MIC with Pseudomonas aeruginosa was greater than 100 µM.
The molecule `CC(=O)SCC1CC(=O)N(c2ccc(Cl)c(Cl)c2)C1=O` (stereo unspecified) registered an IC50 on Elastase [1] greater than 200 µM.
In turn, `CC(=O)c1ccc(N2C(=O)CC(CS)C2=O)cc1` (stereo unspecified) returned an IC50 on Elastase [1] greater than 200 µM.
The molecule `CC(=O)SCC1CC(=O)N(c2ccc(C(C)=O)cc2)C1=O` (stereo unspecified) registered an IC50 on Elastase [1] greater than 200 µM.
Consider `O=C(CS)Nc1ccc(Cl)c(Cl)c1`, for which the IC50 in the data set on HepG2, in the data set with A549 and in the data set on HEK293 was greater than 100 µM each time. The MNTC in data set [2] amounted to 10 µM.
Take `CC(=O)c1ccc(N2C(=O)CC(S)C2=O)cc1` (stereo unspecified): the IC50 with HepG2, in the data set on A549 and in the data set on HEK293 was greater than 100 µM each time. In addition, in the data set on Bacillus cereus, the inhibition result is “Active”. Besides, the MNTC in data set [2] is no less than 30 µM. The MIC in the data set on Hathewaya histolytica was greater than 100 µM.
`CC(=O)SC1CC(=O)N(c2ccc(OC(F)(F)F)c(Cl)c2)C1=O` (stereo unspecified) had an IC50 at Elastase [1] greater than 200 µM.
As to `O=C1CC(CS)C(=O)N1c1ccc(Cl)c(Cl)c1` (stereo unspecified), the MIC with Pseudomonas aeruginosa is greater than 100 µM.
On Elastase [1], `COc1ccc(N2C(=O)CC(CSC(C)=O)C2=O)cc1` (stereo unspecified) came in with an IC50 greater than 200 µM.
On Elastase [3], `NC(=O)[C@H](Cc1ccc(O)cc1)NC(=O)[C@H](Cc1c[nH]c2ccccc12)NC(=O)CS` showed a Ki of 0.0405 µM.
For the molecule `O=C1CC(CS)C(=O)N1c1ccc(F)c(F)c1` (stereo unspecified), the MIC with Pseudomonas aeruginosa was greater than 100 µM.
Regarding `CC(=O)SCC1CC(=O)N(c2ccccc2)C1=O` (stereo unspecified), the IC50 against Elastase [1] was greater than 200 µM.
